The text below walks through data of ChEMBL document CHEMBL2021842, “COMPARE analysis of the toxicity of an iminoquinone derivative of the imidazo[5,4-f]benzimidazoles with NAD(P)H:quinone oxidoreductase 1 (NQO1) activity and computational docking of quinones as NQO1 substrates” (Bioorg Med Chem, 2012).

Series [1] in a line: Aqueous solubility of the compound. It counts as physicochemical. As to conditions: buffer.
Series [2] in a line: Solubility of the compound in organic solvent. It counts as physicochemical.
Series [3] is described as follows: Cytotoxicity against human GM00637 cells assessed as reduction in mean cell viability after 72 hrs by MTT assay. The class given is cell-based. Conditions: GM00637, 72 h. Summed up:
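SV40-transformed normal skin fibroblasts (GM00637) in MEM Eagle–Earle BSS with 15% heat-inactivated FBS, 2 mM L-glutamine, 2× amino acids and vitamins. Seeded at 10,000 cells/well and left 24 h to adhere. Ethanol-delivered compound (1% final) for 72 h at 37 °C, 5% CO₂. MTT formazan in DMSO read at 550/690 nm. Viability relative to vehicle; IC₅₀ by nonlinear regression.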
(Tetrazolium assays rely on reduction of a dye to a coloured formazan, in cell work by metabolically active cells.)

In series [4] the test system is HeLa. Nature of the series: Cytotoxicity against human HeLa cells assessed as reduction in mean cell viability after 72 hrs by MTT assay. It counts as functional, cell-based. Summed up: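 HeLa-CCL-2 cells in DMEM with 10% heat-inactivated FBS, 2 mM L-glutamine and nonessential amino acids. Plated at 1000 cells/well with 24 h adherence. Treated in ethanol (1% final) for 72 h at 37 °C under 5% CO₂, with ethanol controls. Absorbance of DMSO-dissolved formazan at 550 nm, 690 nm reference. IC₅₀ by nonlinear regression of percent viability.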

The test system of series [5] is DU-145. Briefly: Cytotoxicity against human DU145 cells assessed as reduction in mean cell viability after 72 hrs by MTT assay. The class given is functional, cell-based. Conditions: DU-145, 72 h. Summed up:
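DU-145 prostate cells in RPMI-1640 with 10% heat-inactivated FBS, penicillin–streptomycin and 2 mM L-glutamine. Seeded at 2000 cells/well and left 24 h to adhere. Compound added in ethanol (1% final) for 72 h at 37 °C, 5% CO₂, with ethanol-only controls. Formazan dissolved in DMSO and read at 550 nm (690 nm reference). IC₅₀ derived by nonlinear regression of viability versus vehicle.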

`O=C1c2nc3n(c2C(=O)c2nc4n(c21)CCC4)CCC3`: the solubility entry in series [1] and in series [2] was “Insoluble” in each case.

A word on the IC50: it is the concentration at which inhibition is half-maximal. Consider `O=C1c2nc3n(c2C(=O)c2c1nc1n2CCCC1)CCCC3`, for which the figures for the IC50 in series [3], in series [4] and in series [5] were more than 5 µM, 3.33 µM and 1.73 µM, respectively.
